Bioassay records deposited in PubChem by several laboratories.
PfHsp90 set2 – reduces growth (ATP signal) of yeast expressing P. falciparum Hsp90 | S. cerevisiae expressing PfHsp90, BacTiter-Glo ATP, 48 h; yeast lacking PDR1 and PDR3 efflux regulators | inhibition, % at 9.4 µM | 0.32% of 310,000 active;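 active = every replicate shows inhibition above about 80%, whatever the replicate mean, limit read from the data; inconclusive = mean inhibition reaches the set limit but some replicate falls short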
PAX8 reporter – inhibitors of PAX8 transcriptional activity in RMG-I cells. RMG-I TPO-luciferase reporter, SteadyGlo, 24 h. inhibition, % at 12.6 µM. 1.2% of 360,000 active. AID 652154;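 active = mean replicate inhibition at least 60% with every replicate also reaching 60%; inconclusive = only one of the two criteria is met; inactive = mean below 60% and not all replicates reaching 60%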;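 also: luciferase light reporting Pax8 driven TPO promoter activity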
Arrestin-AP2 inh – inhibitors of human beta-arrestin and AP2 interaction; FITC-arrestin peptide / GST-AP2 beads, flow cytometry; AP2 beta2 appendage carries R879A mutation; inhibition, % at 10 µM; 0.31% of 340,000 active; AID 504490;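 active = inhibition above a set limit, near 3 SD of compounds lacking own fluorescence, cut at about 54% in these data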
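Test system: GST-tagged AP2 beta2-adaptin appendage (R879A) on 4 µm glutathione beads; also added: fluorescein-tagged arrestin peptide at 50 nM final; timing: 12 min plus 1 h, RT; signal: flow cytometry, FL1 (488/535 nm); read-out: percent drop in bead-associated FITC signal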
HIV Env fusion – HIV envelope-mediated fusion inhibition; 1.1% of 360,000 active; HeLa-JRFL Env/CEM21 cell fusion, luciferase; AID 651610; inhibition, % at 12.3 µM;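 active = mean replicate inhibition score of at least 50 and every replicate individually at or above 50; inconclusive = only one of the two criteria met; inactive = mean below 50 and not all replicates reaching 50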
Rtt109 HAT inh – C. albicans Rtt109 histone acetyltransferase inhibition; Q5AAJ8; purified Rtt109/Vps75, ThioGlo CoA-SH fluorescence, 4 h; inhibition, % at 34.9 µM; 0.16% of 330,000 active;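 active = inhibition of at least 50% in every replicate; inconclusive = best replicate reaches 50% inhibition but some replicates fall short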
Target sequence (Q5AAJ8 whole entry, looked up): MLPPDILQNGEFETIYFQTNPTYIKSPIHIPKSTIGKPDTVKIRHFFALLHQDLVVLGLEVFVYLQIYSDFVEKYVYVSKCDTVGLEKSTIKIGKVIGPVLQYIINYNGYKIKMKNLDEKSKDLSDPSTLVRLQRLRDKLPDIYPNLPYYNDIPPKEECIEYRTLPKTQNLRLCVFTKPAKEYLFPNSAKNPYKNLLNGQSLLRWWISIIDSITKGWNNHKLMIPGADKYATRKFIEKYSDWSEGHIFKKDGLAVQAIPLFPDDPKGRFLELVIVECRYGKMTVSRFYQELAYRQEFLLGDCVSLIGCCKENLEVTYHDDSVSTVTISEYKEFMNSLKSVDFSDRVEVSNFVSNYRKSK
Glyco luc inh – N-linked glycosylation inhibition | 0.23% of 360,000 active | reporter increase, % at 12.5 µM | D54 ERlucT glycosylation luciferase reporter, 24 h; percent of 100 nM tunicamycin response | AID 588692;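 active = mean luciferase reporter signal, scaled so untreated is 0 and the glycosylation-blocking control 100, at or above a set limit in every replicate; inconclusive = mean reaches the limit but not every replicate does; inactive = mean below the limit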;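 also: luciferase carries N-glycosylation sites so blocking glycosylation raises the light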
A number is an active result; – = inactive; ? = inconclusive; · = no result shown; [ ] = remark or other dose. Shown are actives, neighbours in structure and some others; about 2.3% of the full set was active somewhere.

SMILES	PfHsp90 set2	PAX8 reporter	Arrestin-AP2 inh	HIV Env fusion	Rtt109 HAT inh	Glyco luc inh
O=C(CSc1ccc(-c2ccco2)nn1)NCc1ccccc1	–	63	–	·	–	–
CCOC(=O)c1c(-c2ccc(F)cc2)csc1NC(=O)CN1C(=O)NC2(CCCCC2C)C1=O (stereo not drawn)	–	99	–	–	–	–
O=C(N/N=C/c1ccc([N+](=O)[O-])s1)c1ccccc1	–	–	–	–	–	–
CC(C)(C)CC(C)(C)c1ccc(OCCOCC[N+](C)(C)Cc2ccccc2)cc1	–	78	–	–	?	–
O=C(N[C@H]1CC[C@H](CCNC(=O)C2CCCCC2)O[C@@H]1CO)c1ccncc1	·	–	·	–	·	·
O=C(N/N=C/c1ccc(OC(F)F)cc1OC(F)F)c1ccc(Br)cc1	–	–	–	–	–	–
CCSc1nnc(N2C(=O)CC(c3ccsc3)C3=C2CC(C)(C)CC3=O)s1 (stereo not drawn)	–	–	–	58	–	–
C[C@H](CO)N1C[C@H](C)[C@@H](CN(C)S(=O)(=O)c2ccc(Cl)cc2)OCCCC[C@H](C)Oc2ccc(NS(=O)(=O)c3cccs3)cc2C1=O	·	79.8	·	–	·	·
CCOc1ccc(NC(=O)CSc2nnc(-c3ccccn3)n2N)cc1	·	–	–	–	–	–
Cc1noc(C)c1NC(=O)N[C@@H]1C=C[C@@H](CC(=O)Nc2ccccc2)O[C@@H]1CO	·	·	·	–	·	·
O=C(CCS(=O)(=O)c1ccccc1)Nc1nncs1	–	67	–	–	–	–
C[C@@H]1CN([C@@H](C)CO)C(=O)Cc2cc(N(C)C)ccc2O[C@H]1CN(C)Cc1ccc(Oc2ccccc2)cc1	·	82	·	–	·	·
COc1cccc(NC(=O)C[C@H]2CC[C@@H]3[C@@H](COc4ccc(NC(=O)c5ccccc5F)cc4C(=O)N3C)O2)c1	·	–	·	·	·	·
COc1cc(F)c(C2=CC(=O)C[C@H](c3ccc4c(c3)OCO4)C2)cc1F	–	–	–	–	–	–
C[C@@H]1CN([C@@H](C)CO)C(=O)Cc2cc(NC(=O)Nc3ccc(F)cc3)ccc2O[C@@H]1CN(C)Cc1ccc(C(F)(F)F)cc1	·	·	·	–	·	·
O=C(Nc1ccc2c(c1)[C@H]1C[C@@H](CC(=O)N3CCCCC3)O[C@@H](CO)[C@H]1O2)c1ccc2c(c1)OCO2	·	–	·	–	·	·
O=C(O)c1ccc(NC2=C(Cl)C(=O)c3ccccc3C2=O)cc1	–	83	–	–	–	–
CC(=O)c1cccc(Nc2nc(-c3cccc([N+](=O)[O-])c3)cs2)c1	–	·	–	72	–	–
CCn1c(-c2ccc(C)cc2)nn(CC(=O)NCCc2ccccc2)c1=S	–	–	–	76	–	–
CN1C[C@@H](O)COC[C@@H]2O[C@H](CC(=O)NC3CCC3)CC[C@H]21	·	–	·	–	·	·
CN(C)S(=O)(=O)c1ccc(NC(=O)Cc2ccc(S(=O)(=O)N3CCOCC3)s2)cc1	–	–	–	–	–	–
C[C@H](CO)N1C[C@H](C)[C@@H](CN(C)Cc2ccc(-c3ccccc3)cc2)Oc2ccc(NC(=O)C3CCCCC3)cc2CC1=O	·	–	·	–	·	·
Cc1ccc2c(c1)C(=C(C#N)C#N)CCN2	–	–	–	76.1	–	–
COc1c(C=O)c2c(c(OC)c1OC)-c1ccc(OC)c(=O)cc1C(NC(C)=O)CC2 (stereo not drawn)	·	87	–	–	–	–
Cc1sc(NC(=O)c2ccco2)c(CN2CCN(c3ccccc3)CC2)c1C	–	–	–	63.4	–	–
SMILES	PfHsp90 set2	PAX8 reporter	Arrestin-AP2 inh	HIV Env fusion	Rtt109 HAT inh	Glyco luc inh
Cc1ccc2nc(-c3ccc(NC(=S)NC(=O)C(C)C)cc3)sc2c1	–	·	–	·	–	–
COc1cccc(Nc2nc(CN)cs2)n1	·	–	·	57	·	–
CCNC(=O)Nc1ccc2c(c1)C(=O)N(C)[C@@H]1CC[C@@H](CC(=O)NCc3cccc(F)c3)O[C@H]1CO2	·	–	·	–	·	·
COc1ccc(C(C(=O)NC2CCCCC2)N(C(=O)CCl)c2ccc(OC)cc2)cc1 (stereo not drawn)	–	·	–	·	–	–
CCC(O)(CC)C(=O)NN(C(=O)Nc1csc2c1CCCC2)c1ccccc1	–	–	–	62.1	–	–
C[C@H]1CCCCO[C@@H](CN(C)S(=O)(=O)c2ccc(Cl)cc2)[C@@H](C)CN([C@@H](C)CO)C(=O)c2cc(NC(=O)CCC(F)(F)F)ccc2O1	·	73	·	–	·	·
C[C@H]1CN([C@@H](C)CO)C(=O)Cc2cc(NC(=O)C3CC3)ccc2O[C@@H]1CN(C)Cc1ccc(-c2ccccc2)cc1	·	103	·	–	·	·
Cc1ccc(NC(=O)c2ccc(S(=O)(=O)N(C)c3ccccc3)cc2)cc1S(=O)(=O)N1CCOCC1	·	65	–	·	–	–
CC1(C)Cc2ccccc2C(/C(=N\Nc2cccc(Cl)c2)C(N)=O)=N1	–	–	–	82	–	–
C[C@H](CO)N1C[C@H](C)[C@@H](CN(C)C(=O)Nc2cccc3ccccc23)OCCCC[C@H](C)Oc2ccc(NS(=O)(=O)c3ccc(F)cc3)cc2C1=O	·	–	·	–	·	·
Cc1ccc(S(=O)(=O)N(C)C[C@@H]2Oc3cc(C#Cc4ccccc4)ccc3S(=O)(=O)N([C@@H](C)CO)C[C@H]2C)cc1	·	–	·	–	·	·
N=C(N)CCCOc1ccccc1-c1ccccc1	–	63	–	·	–	–
CO[C@H]1CN(C)C(=O)c2cc(NS(C)(=O)=O)ccc2OC[C@H](C)N(C(=O)CC2CC2)C[C@@H]1C	·	–	·	–	·	·
O=C(C[C@@H]1CC[C@H]2[C@@H](COC[C@@H](O)CN2S(=O)(=O)c2ccccc2)O1)N1CCOCC1	·	–	·	–	·	·
COCCSc1nnc(NC(=O)CS(=O)(=O)c2ccc(C)cc2)s1	–	–	–	–	–	–
C[C@H](CO)N1C[C@H](C)[C@H](CN(C)S(C)(=O)=O)OCCCC[C@H](C)Oc2ccc(NS(=O)(=O)c3cccs3)cc2C1=O	·	·	·	–	·	·
COc1ccc(/C=N/NC(=O)COc2ccc(Cl)cc2Cl)cc1Cn1nc(C)cc1C	–	–	–	–	54	–
O=C(C[C@H]1CC[C@@H]2[C@H](COC[C@H](O)CN2Cc2ccc(Oc3ccccc3)cc2)O1)N1CCc2ccccc2C1	·	–	·	–	·	·
COc1cccc(/C=C2/Sc3ccc(C(=O)NCCCN4CCCC4)cc3NC2=O)c1	–	–	–	–	60	–
CCCC(=O)NC1CCc2cc(OC)c(OC)c(OC)c2-c2ccc(OC)c(=O)cc21 (stereo not drawn)	–	78	–	–	–	–
